Assay results from different studies.
Each line is one published result; the experiments were not run side by side.
Target: Mitogen-activated protein kinase 14 (MAPK14, Homo sapiens, UniProt Q16539)

COc1cc(Cl)c(C(=O)N[C@@H](CN[C@H]2CC[C@@H](N)CC2)Cc2ccc(C#N)cc2)cc1-c1ccc(CN[C@H](C)c2ccc(C)cc2)o1 — remaining activity (enzyme activity, inhibitor; 1 µM): 107%
O=C(Nc1cccnn1)N1CCN([C@@H]2CCOc3cc(C(F)(F)F)ccc32)CC1 — inhibition (enzyme activity, inhibitor; 20 µM): -20%
N#CC1(c2ccccn2)CCN(Cc2cc(C(=O)O)c(=O)n3ccccc23)CC1 — remaining binding (cell-free assay, competition with immobilised ligand; 1 µM): 100%
CC(C)(C)c1cc(C=C(C#N)C#N)cc(Br)c1O — remaining activity (enzyme activity, inhibitor; 0.5 µM): 98.3%
Cn1cncc1[C@@](O)(COc1ccc(C#N)cc1-c1ccc(OC(F)(F)F)cc1)c1ccc(C#N)cc1 — remaining binding (cell-free assay, competition with immobilised ligand; 1 µM): 100%
C#Cc1n[nH]c2c(-c3cn(C(C)c4ccccn4)c(=O)[nH]c3=O)cc(F)cc12 (stereo not shown) — inhibition (enzyme activity, inhibitor; 1 µM): -4.4%
Cc1nn(C)cc1-c1nc2c(N3CCN(Cc4ccc(Cl)cc4)CC3)c(Cl)cnc2[nH]1 — remaining binding (binding, competition with immobilised ligand; 1 µM): 71%
COc1ncccc1-c1cnn2ccc(N3CCN(C(=O)OC(C)C)CC3)nc12 — remaining binding (binding, competition with immobilised ligand; 1 µM): 94%
Cc1ncc(C)n2nc(/C=C/c3nc(N4CCCC4)cc(N4CCOCC4)n3)nc12 — inhibition (enzyme activity, inhibitor; 10 µM): 0%
O=c1[nH]c2ccccc2n1C1CCN(Cc2ccc(-c3[nH]c4cc5ncnc5cc4nc3-c3ccccc3)cc2)CC1 — remaining signal (cell-free assay; 0.5 µM): 99.7%
